Key:
Assay type in all cases: functional
[1] = Inhibitory concentration against proliferation of mouse splenocytes was determined by measuring mitochondrial dehydrogenase activity using MTT assay
Outline: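 Mouse splenocyte proliferation measured by a 72 h MTT assay, with mitochondrial dehydrogenase activity of surviving cells as read-out. Test agents were in acetate form. Cyclosporin A was included as a comparator. IC50 taken as the concentration giving 50% inhibition.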

Mus musculus [2] = organism: Mus musculus; test: Effect on level of IFN-gamma secretion splenocytes in mice following treatment with 25 uM compound done for 72 hr at 37 degree C
Outline: (§1)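 Mouse spleen cells stimulated with concanavalin A in the presence of 25 µM test agent (acetate form) at 37 °C, 5% CO2 for 72 h. Cytokine levels (IL-4 or IFN-γ) in the culture supernatant measured by mouse ELISA kit. Reduction expressed relative to control. Means ± SEM of at least three independent experiments.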

Mus musculus [3] = organism: Mus musculus; test: Effect on level of IL-4 secretion in mice splenocytes following treatment with 25 uM compound done for 72 hr at 37 degree C; outline: as §1

| SMILES | IC50 [1] | Reduction (Mus musculus [2]) | Reduction (Mus musculus [3]) |
| --- | --- | --- | --- |
| OC[C@H]1N[C@H](CO)[C@H](O)C(O)[C@H]1O (stereo not given in full) | 519 µM | 75.89% | 69.2% |
| OC[C@@H]1N[C@@H](CO)[C@H](O)C(O)[C@H]1O (stereo not given in full) | 272 µM | 51.6% | 84.6% |
| O=C(O)[C@H]1N[C@H](CO)[C@H](O)[C@H](O)[C@H]1O | 340 µM | 31.2% | 30.8% |
| O=C(O)[C@H]1N[C@@H](CO)[C@H](O)[C@H](O)[C@H]1O | 346 µM | 24.2% | 92.3% |
| OC[C@@H]1N[C@H](CO)[C@H](O)[C@@H](O)[C@H]1O | 332 µM | 86.2% | 92.3% |

— ChEMBL document CHEMBL1139521, “Synthetic iminosugar derivatives as new potential immunosuppressive agents” (J Med Chem, 2005)
